Source: ChEMBL document CHEMBL5696442, “Discovery of type II inhibitors of TGFβ-activated kinase 1 (TAK1) and mitogen-activated protein kinase kinase kinase kinase 2 (MAP4K2)” (J Med Chem, 2015)

Columns and labels:
Assay type in all cases: cell-based
[1] = molecular target: Tyrosine-protein kinase JAK1 (Homo sapiens) (UniProt P23458); experiment: Inhibition of JAK1 domain2 ACT labeling site in human A-375 cells at 5 uM by KiNativ Profiling analysis relative to control
[2] = molecular target: T1, Serine/threonine-protein kinase Nek8 (Homo sapiens) (UniProt Q86SG6); experiment: Inhibition of NEK8 Lys2 labeling site in human A-375 cells at 0.5 uM by KiNativ Profiling analysis relative to control
T1 sequence (whole entry): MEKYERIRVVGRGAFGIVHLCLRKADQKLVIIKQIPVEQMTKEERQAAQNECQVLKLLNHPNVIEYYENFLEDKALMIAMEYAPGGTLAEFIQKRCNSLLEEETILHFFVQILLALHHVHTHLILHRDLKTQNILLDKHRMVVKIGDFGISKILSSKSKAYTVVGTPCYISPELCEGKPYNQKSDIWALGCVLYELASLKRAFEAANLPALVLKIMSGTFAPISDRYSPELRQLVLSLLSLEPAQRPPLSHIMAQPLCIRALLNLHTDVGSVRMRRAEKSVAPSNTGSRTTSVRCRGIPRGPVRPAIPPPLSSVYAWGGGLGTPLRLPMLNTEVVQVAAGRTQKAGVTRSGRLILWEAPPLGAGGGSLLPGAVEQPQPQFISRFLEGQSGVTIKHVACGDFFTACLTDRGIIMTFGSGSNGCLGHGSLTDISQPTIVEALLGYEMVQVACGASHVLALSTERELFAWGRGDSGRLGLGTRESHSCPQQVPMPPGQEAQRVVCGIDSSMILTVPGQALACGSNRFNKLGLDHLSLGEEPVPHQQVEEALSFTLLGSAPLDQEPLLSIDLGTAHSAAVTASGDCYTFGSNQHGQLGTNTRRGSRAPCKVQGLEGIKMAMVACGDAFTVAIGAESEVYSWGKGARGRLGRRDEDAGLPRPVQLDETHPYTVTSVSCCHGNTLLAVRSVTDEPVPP

[3] = molecular target: Ribosomal protein S6 kinase alpha-3 (Homo sapiens) (UniProt P51812); experiment: Inhibition of RSK2 domain2 Lys2 labeling site in human A-375 cells at 5 uM by KiNativ Profiling analysis relative to control
Ribosomal protein S6 kinase alpha-3 (Homo sapiens), sequence (P51812 whole entry, the tested form may be a part): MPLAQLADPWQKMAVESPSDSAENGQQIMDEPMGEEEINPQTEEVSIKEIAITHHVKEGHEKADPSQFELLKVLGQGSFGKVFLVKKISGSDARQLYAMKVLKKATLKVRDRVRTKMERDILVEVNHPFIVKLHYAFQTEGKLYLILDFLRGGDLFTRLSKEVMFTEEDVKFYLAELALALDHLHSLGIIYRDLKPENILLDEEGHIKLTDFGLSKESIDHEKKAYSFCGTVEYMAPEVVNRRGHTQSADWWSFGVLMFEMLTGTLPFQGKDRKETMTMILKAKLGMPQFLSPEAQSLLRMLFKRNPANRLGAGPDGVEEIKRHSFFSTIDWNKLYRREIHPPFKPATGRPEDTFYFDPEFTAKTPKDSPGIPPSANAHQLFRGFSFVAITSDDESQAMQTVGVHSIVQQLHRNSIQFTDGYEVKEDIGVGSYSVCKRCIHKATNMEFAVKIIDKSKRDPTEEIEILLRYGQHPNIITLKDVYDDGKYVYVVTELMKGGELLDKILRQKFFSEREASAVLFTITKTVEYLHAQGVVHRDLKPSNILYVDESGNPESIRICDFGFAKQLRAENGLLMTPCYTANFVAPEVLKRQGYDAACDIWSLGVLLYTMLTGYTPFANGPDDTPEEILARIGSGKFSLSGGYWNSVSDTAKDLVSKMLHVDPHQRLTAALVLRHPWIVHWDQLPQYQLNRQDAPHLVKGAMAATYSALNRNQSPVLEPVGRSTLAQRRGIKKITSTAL
Procedure, shortened: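 Live A375 melanoma cells treated with compound at 5 or 0.5 μM, then lysed. Lysate kinases were labeled with a lysine-reactive ATP or ADP-biotin probe. Inhibition was read as protection of labeling sites from the probe.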

[4] = molecular target: T2, Serine/threonine-protein kinase Nek9 (Homo sapiens) (UniProt Q8TD19); experiment: Inhibition of NEK9 Lys2 labeling site in human A-375 cells at 5 uM by KiNativ Profiling analysis relative to control
T2 sequence (whole entry): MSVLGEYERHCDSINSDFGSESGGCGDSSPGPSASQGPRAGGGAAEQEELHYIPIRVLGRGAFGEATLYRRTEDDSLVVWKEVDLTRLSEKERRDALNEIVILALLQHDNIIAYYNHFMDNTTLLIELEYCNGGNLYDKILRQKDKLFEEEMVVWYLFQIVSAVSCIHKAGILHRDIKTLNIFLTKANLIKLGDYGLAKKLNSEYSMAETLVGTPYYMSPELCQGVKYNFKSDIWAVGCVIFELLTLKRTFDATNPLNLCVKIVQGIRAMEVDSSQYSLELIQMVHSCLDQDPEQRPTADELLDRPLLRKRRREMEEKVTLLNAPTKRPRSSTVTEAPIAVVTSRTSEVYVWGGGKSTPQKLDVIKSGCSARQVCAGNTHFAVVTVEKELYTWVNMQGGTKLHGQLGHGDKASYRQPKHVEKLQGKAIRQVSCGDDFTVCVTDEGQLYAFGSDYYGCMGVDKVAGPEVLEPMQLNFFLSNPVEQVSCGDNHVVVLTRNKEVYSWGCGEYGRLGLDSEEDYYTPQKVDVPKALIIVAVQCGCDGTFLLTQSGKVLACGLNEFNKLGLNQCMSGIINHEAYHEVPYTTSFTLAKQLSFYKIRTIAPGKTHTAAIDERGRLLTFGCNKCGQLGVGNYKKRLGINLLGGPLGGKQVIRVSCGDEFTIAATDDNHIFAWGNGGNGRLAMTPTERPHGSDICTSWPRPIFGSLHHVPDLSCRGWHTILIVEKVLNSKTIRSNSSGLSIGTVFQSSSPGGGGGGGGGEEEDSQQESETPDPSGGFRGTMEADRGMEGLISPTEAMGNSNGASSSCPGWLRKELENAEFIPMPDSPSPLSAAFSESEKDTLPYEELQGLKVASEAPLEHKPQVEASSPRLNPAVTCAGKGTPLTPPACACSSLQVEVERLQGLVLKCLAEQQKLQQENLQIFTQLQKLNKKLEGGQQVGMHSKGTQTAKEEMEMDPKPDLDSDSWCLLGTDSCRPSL

[5] = molecular target: Mitogen-activated protein kinase 7 (Homo sapiens) (UniProt Q13164); experiment: Inhibition of Erk5 Lys2 labeling site in human A-375 cells at 5 uM by KiNativ Profiling analysis relative to control
Mitogen-activated protein kinase 7 (Homo sapiens), sequence (Q13164 2-816 limits assumed): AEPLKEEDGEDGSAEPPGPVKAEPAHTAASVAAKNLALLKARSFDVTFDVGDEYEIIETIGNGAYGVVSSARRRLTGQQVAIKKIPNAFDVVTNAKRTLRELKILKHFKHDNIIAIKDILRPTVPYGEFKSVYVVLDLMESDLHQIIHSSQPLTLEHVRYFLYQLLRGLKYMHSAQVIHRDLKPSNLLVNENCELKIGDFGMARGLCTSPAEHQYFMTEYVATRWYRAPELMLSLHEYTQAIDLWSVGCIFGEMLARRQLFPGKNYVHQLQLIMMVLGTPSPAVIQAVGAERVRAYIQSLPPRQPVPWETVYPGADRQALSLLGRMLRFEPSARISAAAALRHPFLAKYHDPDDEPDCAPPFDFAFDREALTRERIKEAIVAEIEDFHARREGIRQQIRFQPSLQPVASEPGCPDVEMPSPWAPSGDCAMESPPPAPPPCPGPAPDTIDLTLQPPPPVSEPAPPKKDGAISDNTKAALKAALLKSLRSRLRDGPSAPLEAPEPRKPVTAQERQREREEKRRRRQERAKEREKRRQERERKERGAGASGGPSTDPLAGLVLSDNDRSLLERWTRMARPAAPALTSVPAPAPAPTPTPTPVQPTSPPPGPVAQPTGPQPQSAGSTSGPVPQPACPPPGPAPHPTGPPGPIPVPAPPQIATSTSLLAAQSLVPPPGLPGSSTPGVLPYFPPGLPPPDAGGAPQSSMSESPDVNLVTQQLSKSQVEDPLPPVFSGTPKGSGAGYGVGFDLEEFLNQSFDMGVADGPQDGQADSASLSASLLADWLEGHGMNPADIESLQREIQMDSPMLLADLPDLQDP
Procedure, shortened: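 Live A375 melanoma cells were treated with compound at 0.5 or 5 μM, then lysed. Lysates were labeled with a lysine-reactive ATP or ADP-biotin probe. The read-out was protection of each kinase probe-labeling site from labeling, relative to control.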

Tyrosine-protein kinase JAK1 (Homo sapiens), sequence (P23458 whole entry, the tested form may be a part): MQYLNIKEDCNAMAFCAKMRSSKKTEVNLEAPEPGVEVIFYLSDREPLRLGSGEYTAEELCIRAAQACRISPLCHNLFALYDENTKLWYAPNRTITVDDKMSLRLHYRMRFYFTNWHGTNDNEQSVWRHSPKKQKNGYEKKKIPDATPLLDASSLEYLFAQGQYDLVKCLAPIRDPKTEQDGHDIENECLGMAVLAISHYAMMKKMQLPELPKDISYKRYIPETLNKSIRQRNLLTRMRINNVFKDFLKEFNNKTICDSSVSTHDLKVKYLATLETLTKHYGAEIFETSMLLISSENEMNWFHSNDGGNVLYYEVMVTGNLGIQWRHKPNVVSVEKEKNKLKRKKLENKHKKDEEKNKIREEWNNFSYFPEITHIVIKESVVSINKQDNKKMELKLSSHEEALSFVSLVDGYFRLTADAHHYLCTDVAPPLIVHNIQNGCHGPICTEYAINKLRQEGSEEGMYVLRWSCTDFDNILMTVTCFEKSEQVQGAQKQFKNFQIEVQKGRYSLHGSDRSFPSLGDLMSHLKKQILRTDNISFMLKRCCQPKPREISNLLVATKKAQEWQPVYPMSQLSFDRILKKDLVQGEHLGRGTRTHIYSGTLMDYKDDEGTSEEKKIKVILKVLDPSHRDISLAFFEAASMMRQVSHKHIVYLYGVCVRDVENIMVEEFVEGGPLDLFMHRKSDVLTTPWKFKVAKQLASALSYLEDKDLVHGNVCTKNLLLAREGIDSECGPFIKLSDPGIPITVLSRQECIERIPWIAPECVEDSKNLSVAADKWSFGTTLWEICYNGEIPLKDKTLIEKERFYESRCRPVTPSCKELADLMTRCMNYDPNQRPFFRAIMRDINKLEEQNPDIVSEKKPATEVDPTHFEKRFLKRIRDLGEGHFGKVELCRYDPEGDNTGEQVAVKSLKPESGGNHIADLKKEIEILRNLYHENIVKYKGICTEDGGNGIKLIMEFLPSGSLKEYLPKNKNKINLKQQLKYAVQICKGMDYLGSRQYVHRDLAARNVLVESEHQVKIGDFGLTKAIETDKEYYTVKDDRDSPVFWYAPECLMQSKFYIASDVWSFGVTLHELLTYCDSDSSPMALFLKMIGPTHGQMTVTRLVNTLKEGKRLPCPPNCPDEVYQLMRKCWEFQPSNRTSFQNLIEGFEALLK

SMILES	inhibition [1] [%]	inhibition [2] [%]	inhibition [3] [%]	inhibition [4] [%]	inhibition [5] [%]
CCN1CCN(Cc2ccc(NC(=O)c3ccc(C)c(Oc4ccnc5[nH]ccc45)c3)cc2C(F)(F)F)CC1	95.4	-9.5	14.4	3.2	7.8
CCN1CCN(Cc2ccc(NC(=O)c3ccc(C)c(/C=C/c4cnc5[nH]ccc5c4OC)c3)cc2C(F)(F)F)CC1	69.2	-8.8	23.7	14.7	8.7
